Laboratory results: ChEMBL document CHEMBL1150415 (J Med Chem, 2008)

Legend:
[1] = Inhibition of cytosolic phospholipase A2alpha by GLU micelle assay
In short: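 Micellar assay with 7-hydroxycoumarinyl-γ-linolenate (GLU) substrate, presenting inhibitor and substrate to the enzyme in high-lipid micelles. Each run gives the mean of duplicate assays, and values come from at least two runs.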

Blood = assay: Inhibition of TXB2 production in Sprague-Dawley rat whole blood; assay type: functional, tissue-based
In short: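 Rat whole blood stimulated with calcium ionophore A23187 at 5 µM, with thromboxane B2 measured. Each run gives the mean of triplicate assays, and values come from at least two runs.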

Compound	IC50 [1] [nM]	IC50 (Blood) [nM]
N#Cc1ccc(CS(=O)(=O)NCCc2c(CCOc3ccc(C(=O)O)cc3)c3cc(Cl)ccc3n2C(c2ccccc2)c2ccccc2)cc1	260	150
O=C(O)c1ccc(OCCc2c(CCNS(=O)(=O)Cc3ccccn3)n(C(c3ccccc3)c3ccccc3)c3ccc(Cl)cc23)cc1	400	350
CN(CCc1c(CCNS(=O)(=O)Cc2ccccc2)n(C(c2ccccc2)c2ccccc2)c2ccc(Cl)cc12)c1ccc(C(=O)O)cc1	4300	1800
O=C(O)c1ccc(OCCc2c(CCNS(=O)(=O)Cc3cccnc3)n(C(c3ccccc3)c3ccccc3)c3ccc(Cl)cc23)cc1	220	360
O=C(O)c1ccc(NCCc2c(CCNS(=O)(=O)Cc3ccccc3)n(C(c3ccccc3)c3ccccc3)c3ccc(Cl)cc23)cc1	680	400
O=C(O)COc1ccc(Cc2c(CCNS(=O)(=O)Cc3ccccc3)n(C(c3ccccc3)c3ccccc3)c3ccc(Cl)cc23)cc1	7000	> 10000
O=C(O)c1ccc(OCCc2c(CCNS(=O)(=O)Cc3ccc4ccccc4c3)n(C(c3ccccc3)c3ccccc3)c3ccc(Cl)cc23)cc1	230	140
N#Cc1cccc(CS(=O)(=O)NCCc2c(CCOc3ccc(C(=O)O)cc3)c3cc(Cl)ccc3n2C(c2ccccc2)c2ccccc2)c1	300	160
O=C(O)Cc1nc(CCCc2c(CCNS(=O)(=O)Cc3ccccc3)n(C(c3ccccc3)c3ccccc3)c3ccc(Cl)cc23)no1	> 20000	
O=C(O)c1ccc(Cc2c(CCNS(=O)(=O)Cc3ccccc3)n(C(c3ccccc3)c3ccccc3)c3ccc(Cl)cc23)cc1	33000	> 10000

Molecules with a lower IC50 [1], results first:

IC50 [1] [nM]	IC50 (Blood) [nM]	Compound
160	90	O=C(O)c1ccc(OCCc2c(CCNS(=O)(=O)Cc3ccc([N+](=O)[O-])cc3)n(C(c3ccccc3)c3ccccc3)c3ccc(Cl)cc23)cc1
180	340	O=C(O)c1ccc(OCCc2c(CCNS(=O)(=O)Cc3ccncc3)n(C(c3ccccc3)c3ccccc3)c3ccc(Cl)cc23)cc1
70	70	O=C(O)c1ccc(CCCc2c(CCNS(=O)(=O)Cc3ccccc3)n(C(c3ccccc3)c3ccccc3)c3ccc(Cl)cc23)cc1
110		O=C(O)c1ccc(OCCc2c(CCNS(=O)(=O)Cc3ccccc3)n(C(c3ccccc3)c3ccccc3)c3ccc(Cl)cc23)cc1
60	70	N#Cc1ccccc1CS(=O)(=O)NCCc1c(CCOc2ccc(C(=O)O)cc2)c2cc(Cl)ccc2n1C(c1ccccc1)c1ccccc1
85	30	O=C(O)c1ccc(OCCc2c(CCNS(=O)(=O)Cc3ccccc3[N+](=O)[O-])n(C(c3ccccc3)c3ccccc3)c3ccc(Cl)cc23)cc1
190	70	O=C(O)CCc1ccc(OCCc2c(CCNS(=O)(=O)Cc3ccccc3)n(C(c3ccccc3)c3ccccc3)c3ccc(Cl)cc23)cc1
110	70	O=C(O)c1ccc(OCCc2c(CCNS(=O)(=O)Cc3cccc([N+](=O)[O-])c3)n(C(c3ccccc3)c3ccccc3)c3ccc(Cl)cc23)cc1
50	50	O=C(O)c1ccc(OCCc2c(CCNS(=O)(=O)Cc3ccccc3Cl)n(C(c3ccccc3)c3ccccc3)c3ccc(Cl)cc23)cc1
60	360	O=C(O)c1ccc(CCCc2c(CCNS(=O)(=O)Cc3c(F)cccc3F)n(C(c3ccccc3)c3ccccc3)c3ccc(Cl)cc23)cc1
60	30	Cc1ccccc1CS(=O)(=O)NCCc1c(CCOc2ccc(C(=O)O)cc2)c2cc(Cl)ccc2n1C(c1ccccc1)c1ccccc1
10	60	O=C(O)c1ccc(S(=O)(=O)CCc2c(CCNS(=O)(=O)Cc3ccccc3Cl)n(C(c3ccccc3)c3ccccc3)c3ccc(Cl)cc23)cc1
70	20	O=C(O)CCc1ccc(S(=O)(=O)CCc2c(CCNS(=O)(=O)Cc3c(F)cccc3F)n(C(c3ccccc3)c3ccccc3)c3ccc(Cl)cc23)cc1
